Article PMC8473721 (Journal of Inflammation Research, 2021)

Test system: MCF-7 human breast tumor xenograft
Assay: In vivo anticancer activity in human breast tumor xenograft model
Design: species or system female nude (nu/nu) mice
Details: 10 mg/kg BW
In short: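 Female nu/nu mice (6~7 weeks) were given about 1.5×10^7 MCF-7 cells subcutaneously in the dorsal back, in medium:Matrigel 1:1. Estradiol cyclopentyl propionate (100 µg/mouse) was given s.c. twice weekly. Once tumors reached ≥5 mm, mice were randomised, six per group, to 5 mg/kg BW test compound for 45 days, paclitaxel 10 mg/kg, or vehicle. Tumor size, BW and toxicity signs were recorded every 4 days.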

CC(=O)O[C@H]1C(=O)[C@@]2(C)[C@H]([C@H](OC(=O)c3ccccc3)[C@]3(O)C[C@H](OC(=O)[C@H](O)[C@@H](NC(=O)c4ccccc4)c4ccccc4)C(C)=C1C3(C)C)[C@]1(OC(C)=O)CO[C@@H]1C[C@@H]2O [paclitaxel]
tumor growth: significantly (p<0.001) inhibited tumor growth
